TRPC6 activator: mouse TRPC6 channel activation | hit rate 0.13% among 310,000 | B-score at 10 µM | HEK293-TRPC6 membrane potential dye fluorescence; active compounds read high | Q61143;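 active = B-score of the integrated fluorescence ratio above library mean plus 3 SD, and starting fluorescence ratio within library mean plus 5 SD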;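 also: higher score means more depolarization so channel activation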
TRPC4 potent: allosteric potentiators of mouse TRPC4 channel; Q9QUQ5; HEK293 TRPC4beta/mu-opioid, DAMGO EC20, Fluo-4 Ca2+ flux; active compounds read high; B-score at 10 µM; hit rate 0.42% among 310,000; AID 2227;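 active = B-score of calcium response area above 5 SD of library B-scores, with initial fluorescence ratio within 5 SD of library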;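 also: B-score of integrated fluorescence ratio over time as area under calcium response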
Target sequence (Q9QUQ5 whole entry, looked up): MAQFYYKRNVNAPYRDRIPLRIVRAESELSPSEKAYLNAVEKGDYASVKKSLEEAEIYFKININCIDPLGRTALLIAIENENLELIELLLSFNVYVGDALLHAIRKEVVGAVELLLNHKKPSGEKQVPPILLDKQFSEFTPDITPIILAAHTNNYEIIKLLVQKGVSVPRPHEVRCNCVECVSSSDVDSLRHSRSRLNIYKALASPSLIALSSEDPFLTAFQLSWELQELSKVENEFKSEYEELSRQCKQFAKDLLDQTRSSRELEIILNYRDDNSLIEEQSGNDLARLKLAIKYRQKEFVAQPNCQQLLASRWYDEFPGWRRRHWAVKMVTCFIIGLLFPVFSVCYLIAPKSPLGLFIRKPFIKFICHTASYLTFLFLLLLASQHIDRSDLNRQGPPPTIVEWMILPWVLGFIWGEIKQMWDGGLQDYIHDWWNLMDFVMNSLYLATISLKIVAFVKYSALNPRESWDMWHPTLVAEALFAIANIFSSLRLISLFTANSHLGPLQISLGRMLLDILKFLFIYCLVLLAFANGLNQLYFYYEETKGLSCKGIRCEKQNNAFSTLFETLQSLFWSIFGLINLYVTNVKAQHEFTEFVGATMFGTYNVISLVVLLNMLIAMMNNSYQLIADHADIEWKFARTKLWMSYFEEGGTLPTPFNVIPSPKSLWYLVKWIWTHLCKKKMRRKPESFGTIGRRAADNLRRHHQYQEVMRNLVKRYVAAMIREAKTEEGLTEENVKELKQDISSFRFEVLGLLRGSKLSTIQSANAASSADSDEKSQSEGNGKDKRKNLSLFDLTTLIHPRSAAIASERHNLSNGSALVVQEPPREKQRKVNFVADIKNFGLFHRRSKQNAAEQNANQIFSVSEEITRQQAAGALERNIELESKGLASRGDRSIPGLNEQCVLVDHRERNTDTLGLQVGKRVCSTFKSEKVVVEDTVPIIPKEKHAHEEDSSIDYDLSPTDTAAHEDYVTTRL
TRPC6 inh: inhibitors of mouse TRPC6 channel | HEK293-TRPC6, membrane potential dye, ACh-evoked depolarization; active compounds read low | B-score at 10 µM | hit rate 1.1% among 310,000 | Q61143;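 active = B-score under library mean minus 3 SD, initial fluorescence not abnormally high, positive integrated signal ratio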;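 also: B-score derived from integrated fluorescence ratio over the kinetic read; more negative B-score means stronger inhibition of depolarization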
TRPC4 agonist: TRPC4 (mouse) channel activation. HEK293 TRPC4beta/mu-opioid, Fluo4 calcium fluorescence; active compounds read high. B-score at 10 µM. hit rate 0.49% among 310,000;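 active = B-score above 5 SD of library B-scores, and initial fluorescence ratio not above library mean plus 5 SD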;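 also: positive B-score marks a calcium rise read as TRPC4 activation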
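Technique: kinetic Fluo4 calcium fluorescence; Test system: TRPC4beta and mu-opioid receptor HEK293 stable cells; Measure: B-scored integrated calcium fluorescence ratio; Benchmarks: low control buffer alone, high control maximal DAMGO; Schedule: 45 min room-temperature Fluo4 loading, 110 s read.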
TRPC4 inh: blocks the mouse TRPC4 cation channel. Q9QUQ5. HEK293 TRPC4beta/mu-opioid, DAMGO-evoked Fluo4 calcium flux; active compounds read low. B-score at 10 µM. hit rate 0.39% among 300,000. AID 2247;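 active = B-score over 3 SD under the library average, no early fluorescence shift, positive overall ratio signal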
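test system = HEK293 cells with stable TRPC4beta plus mu-opioid receptor expression | detection = Fluo4 Ca2+ flux fluorescence | read-out = integrated fluorescence ratio relative to baseline, converted to per-well B score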
TRPC4 spec 2: mouse TRPC4 off-target activity of TRPC6 inhibitors, second screen | shares compounds with TRPC6 inh | HEK293 TRPC4/MOR, membrane potential dye fluorescence; channel activated by saturating DAMGO dose | inhibition, % at 10 µM | hit rate 42% among 920;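 active = compounds whose fluorescence signal differed from control wells by over 3 SD, either direction, in both duplicate plates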
TRPC4 spec: selectivity of TRPC6 inhibitors: effect on mouse TRPC4; shares compounds with TRPC6 inh; HEK293 TRPC4/mu-opioid, membrane potential fluorescence; activity change, negative = inhibition, % at 10 µM; hit rate 61% among 920; AID 2777;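 active = rise or fall in signal beyond 3 SD of buffer-only wells in both replicate plates, either sign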;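 also: integrated kinetic ratio of fluorescence range over baseline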
HEK293 MPD ctr 2-1: parental HEK293 nonspecific activity of TRPC6 inhibitors, second screen; shares compounds with TRPC6 inh; hit rate 31% among 920; parental HEK293 membrane potential dye fluorescence; maximal acetylcholine challenge after compound addition; AID 2779; signal change vs control, % at 10 µM;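 active = membrane potential signal moving either way by over 3 SD of the maximum-effect control, in both duplicate plates, meaning non-specific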
HEK293 MPD ctr-1: parental HEK293 nonspecific activity of TRPC6 inhibitors. shares compounds with TRPC6 inh. parental HEK293 membrane potential dye fluorescence. membrane potential signal change, % at 10 µM. hit rate 60% among 920;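 active = membrane potential signal shifting up or down by more than 3 SD of buffer-only wells, on both duplicate plates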
HEK293 MPD ctr-2: checks TRPC6 modulator effects in parental HEK293 cells. shares compounds with TRPC6 inh. membrane potential dye fluorescence. membrane potential signal change, % at 10 µM. hit rate 51% among 2,400. AID 488924;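 active = membrane potential signal moves up or down beyond 5 SD from buffer-only wells, on both duplicate plates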
HEK293 MPD ctr 2-2: second counter-screen for TRPC6 modulators: effect in parental HEK293 cells; shares compounds with TRPC6 inh; membrane potential dye fluorescence; after compound, maximal acetylcholine stimulation; inhibition, % at 10 µM; hit rate 14% among 2,400;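 active = membrane potential signal drops by more than 5 SD from the mean control signal, in both duplicate plates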;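 also: plate controls were acetylcholine ECmax control wells for no effect and buffer only wells for full effect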
TRPC4/MOR mod: mouse TRPC4 off-target activity of TRPC6 modulators. shares compounds with TRPC6 inh. HEK293 TRPC4/mu-opioid, membrane potential fluorescence. percent change from control (negative = decrease, positive = increase), % at 10 µM. hit rate 69% among 2,400. AID 488927;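 active = membrane potential signal moved up or down beyond 5 SD of buffer control wells, in both duplicate plates, actives on both sides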;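 also: plate controls were assay buffer wells for no effect and DAMGO maximal-effect wells for full effect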
TRPC4 ctr inh 2: mouse TRPC4 off-target activity of TRPC6 modulators, second screen. shares compounds with TRPC6 inh. HEK293 TRPC4/mu-opioid, membrane potential dye fluorescence; stimulated with maximal-effect DAMGO. inhibition, % at 10 µM. hit rate 55% among 2,400. AID 488928;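 active = drop in membrane potential signal beyond 5 SD of the control wells in both duplicate plates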;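 also: TRPC4 counter screen for TRPC6 hits run under conditions tuned for TRPC6 not TRPC4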
TRPC6 block conf: mouse TRPC6 inhibitor confirmation | AID 488960 | HEK293-TRPC6, membrane potential dye, ACh-evoked depolarization | hit rate 43% among 3,300 | shares compounds with TRPC6 inh | inhibition, % at 10 µM;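 active = fluorescence ratio falls more than 5 SD below the full-stimulation control mean, in both duplicate runs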;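 also: integrated fluorescence ratio of peak minus minimum over baseline after agonist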
TRPC6 act conf: confirmation of mouse TRPC6 activators. shares compounds with TRPC6 inh. HEK293-TRPC6 membrane potential dye fluorescence, FDSS. activation, % at 10 µM. hit rate 11% among 2,800. AID 488961;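 active = ratio signal rise beyond 5 SD above unstimulated control wells' mean, seen in both duplicate runs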;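 also: plate controls were buffer EC0 wells for no effect and acetylcholine ECmax response for full effect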
* marks the source's active call; other numbers are inactive results; i = inactive; x = no result shown; + = active, no number. Rows were chosen to be rich in hits. Some 2.3% of all compounds tested hit in one or more screens of this group.

SMILES	TRPC6 activator	TRPC4 potent	TRPC6 inh	TRPC4 agonist	TRPC4 inh	HEK293 MPD ctr-2	HEK293 MPD ctr 2-2	TRPC4/MOR mod	TRPC4 ctr inh 2	TRPC6 block conf	TRPC6 act conf	others
CN(C)CCCNc1oc(-c2ccc(Cl)cc2)nc1C#N	i	i	i	i	i	x	x	x	x	x	x
CN(C)CCOC(=O)C1(c2ccccc2)CCCC1	i	i	-9.6*	i	i	x	x	x	x	i	x	TRPC4 spec 2=i;TRPC4 spec=2.4%*;HEK293 MPD ctr 2-1=19%*;HEK293 MPD ctr-1=5.8%*
Oc1[nH]c2ccc(Br)cc2c1N=NC(=S)NCC1CCCO1 (stereo not given)	i	i	-8.8*	i	i	x	x	x	x	i	i	TRPC4 spec 2=i;TRPC4 spec=i;HEK293 MPD ctr 2-1=i;HEK293 MPD ctr-1=i
CCOc1ccc(/C=C/c2nc(C#N)c(NCCCN(C)C)o2)cc1	i	i	-5.5*	i	i	i	i	i	56%*	38%*	i
Nc1nc(N2CCN(C/C=C/c3ccccc3)CC2)nc2ccccc12	i	i	-6.7*	i	i	x	x	x	x	88%*	i	TRPC4 spec 2=18%*;TRPC4 spec=-21%*;HEK293 MPD ctr 2-1=i;HEK293 MPD ctr-1=i
CC(C)N1CCC(=NNC(=O)c2ccccc2[N+](=O)[O-])CC1	i	i	i	i	i	x	x	x	x	x	x
COc1ccc(-c2cn(-c3ccc(Br)cc3)c3[n+]2CCS3)cc1	i	i	-5.9*	i	i	i	i	i	i	i	i
COc1ccc(-c2[nH]c3ccccc3c2SCCN)cc1	i	i	-8.7*	i	i	x	x	x	x	74%*	i	TRPC4 spec 2=45%*;TRPC4 spec=-16%*;HEK293 MPD ctr 2-1=i;HEK293 MPD ctr-1=-262%*
Cn1c(CNC(=O)CCNC(=O)c2cccc(F)c2)cc(=O)n(C)c1=O	i	i	i	i	i	x	x	x	x	x	x
CC(C(=O)Nc1ccc([N+](=O)[O-])cc1)N1CCN(C/C=C/c2ccccc2)CC1 (stereo not given)	i	i	-6*	i	i	i	i	i	54%*	i	i
O=C(c1ccc(S(=O)(=O)Nc2ccccc2)cc1)N1CCC1	i	i	i	i	i	x	x	x	x	x	x
CCOc1ccc2nc(C)cc(Nc3ccc4c(c3)OCCO4)c2c1	i	i	-9.8*	i	i	x	x	x	x	i	i	TRPC4 spec 2=i;TRPC4 spec=-13%*;HEK293 MPD ctr 2-1=i;HEK293 MPD ctr-1=-178%*
COc1ccc(-c2cc(C(F)(F)F)n3nc(C(=O)N4CCN(C(=O)c5ccco5)CC4)cc3n2)cc1	i	i	i	i	i	x	x	x	x	x	x
Cc1cc(Cl)c2oc(C(=O)N(C)Cc3cc(C)[nH]n3)c(C)c2c1	i	i	i	i	i	x	x	x	x	x	x
CCc1nnc(NC(=O)CSc2nnc(CCc3nc4ccccc4[nH]3)n2C)s1	i	i	i	i	i	x	x	x	x	x	x
CCn1c(SCC(=O)Nc2ccc3c(c2)n(C)c(=O)n3C)nnc1-c1ccncc1	12*	i	i	i	i	246%*	i	36%*	i	i	118%*
O=C1c2ccccc2C(=O)c2c(NCCCN(CCO)CCO)cccc21	i	i	-13*	i	i	-304%*	90%*	-49%*	80%*	76%*	i
NCCCCCc1nnc(SCC(=O)Nc2cccc(Cl)c2)o1	i	i	i	i	i	x	x	x	x	x	x
CSc1nsc(SCC(=O)Nc2ccccc2)n1	i	i	i	i	i	x	x	x	x	x	x
COc1ccccc1OCC(=O)NCCS(=O)(=O)N1CCN(c2ccc(F)cc2)CC1	i	i	-5.4*	i	i	i	i	i	i	i	i
COc1cccc(CN2CCC(n3nccc3NC(=O)CCOc3ccccc3)CC2)c1O	i	i	-10*	i	i	x	x	x	x	i	i	TRPC4 spec 2=i;TRPC4 spec=1.8%*;HEK293 MPD ctr 2-1=i;HEK293 MPD ctr-1=0.8%*
CC(OC(=O)CN1C(=O)NC2(CCCC2)C1=O)C(=O)Nc1cccc(Cl)c1 (stereo not given)	i	i	i	i	i	x	x	x	x	x	x
CCOC(=O)c1c(C)cc(C)n2c1nc1ccccc12	i	i	-8.1*	i	i	x	x	x	x	i	i	TRPC4 spec 2=i;TRPC4 spec=-21%*;HEK293 MPD ctr 2-1=i;HEK293 MPD ctr-1=-250%*
Cc1ccc(NC(=O)c2cccc3c2-c2ccccc2C3=O)cc1C	i	i	-7.3*	i	i	x	x	x	x	i	i	TRPC4 spec 2=i;TRPC4 spec=i;HEK293 MPD ctr 2-1=i;HEK293 MPD ctr-1=i
CC(C)CN(C(=O)c1cccc(S(=O)(=O)N2CCN(Cc3ccccc3)CC2)c1)C1CCS(=O)(=O)C1 (stereo not given)	i	i	i	i	i	x	x	x	x	x	x
COc1ccc(C(=O)Nc2cc([N+](=O)[O-])ccc2N2CCN(C)CC2)cc1	i	i	-17*	i	i	-386%*	111%*	-60%*	82%*	86%*	i
Cn1c(CNC(=O)CCNC(=O)c2ccc(F)c(F)c2)cc(=O)n(C)c1=O	i	i	i	i	i	x	x	x	x	x	x
Cc1ccc(-c2nn(C)c(=O)c3ccccc23)cc1CNC(=O)NC1CCCCC1	i	i	i	i	i	x	x	x	x	x	x
Cc1ccc2c(c1)c1c(n2CC(O)CN2CCC(C)CC2)CCCC1 (stereo not given)	i	i	-5.8*	i	i	i	i	12%*	54%*	40%*	i

Bioassay records (PubChem)
